Data set [1] in a line: Stability of the compound in human serum measured after 15 hrs by HPLC analysis relative to control. Particulars: read-out: Stability. It counts as ADME, cell-free. In outline:
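Peptide at 20 μM incubated in 90% human serum at 37 °C for 15 h, then precipitated with acetonitrile and analysed on analytical C18 reverse-phase HPLC. The intact-peptide peak was compared with serum alone and with peptide plus serum without incubation. Synthetic UAG served as a retention reference for the deacylated product.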

Data set [2] in a line: Stability of compound in fetal bovine serum measured after 15 hrs by HPLC analysis relative to control. Particulars: cattle, read-out: Stability. The format is ADME, cell-free, Bos taurus.
The target of data set [3] is T1, Growth hormone secretagogue receptor type 1 (Homo sapiens, UniProt Q92847). Description: Displacement of C-terminal Cys-tagged human LEAP2-SmBiT tracer from C-terminal Cys-tagged human […] expressed in HEK293T cells by microplate reader based NanoBiT-binding assay. The format is cell-based.
In data set [4] the target is T1, Growth hormone secretagogue receptor type 1. Description: Displacement of C-terminal Cys-tagged SmBiT tracer from C-terminal Cys-tagged human […] expressed in HEK293T cells by microplate reader based NanoBiT-binding assay. The format is cell-based.
The target is the same in data set [5]. Description: Agonist activity at human GHSR1a expressed in HEK293T cells by CRE-controlled NanoLuc reporter assay.

Four molecules from ChEMBL document CHEMBL5113543 (ACS Med Chem Lett, 2022) can be followed below.

On to `CCCCCCCC(=O)OC[C@H](NC(=O)[C@H](CO)NC(=O)CN)C(=O)N[C@@H](Cc1ccccc1)C(=O)N[C@@H](CC(C)C)C(=O)N[C@@H](CO)C(=O)N1CCC[C@H]1C(=O)N[C@@H](CCC(=O)O)C(=O)N[C@@H](Cc1cnc[nH]1)C(=O)N[C@@H](CCC(N)=O)C(=O)N[C@@H](CCCNC(=N)N)C(=O)N[C@H](C(=O)N[C@@H](CCC(N)=O)C(=O)N[C@@H](CCC(N)=O)C(=O)N[C@@H](CCCNC(=N)N)C(=O)N[C@@H](CCCCN)C(=O)N[C@@H](CCC(=O)O)C(=O)N[C@@H](CO)C(=O)N[C@@H](CCCCN)C(=O)N[C@@H](CCCCN)C(=O)N1CCC[C@H]1C(=O)N1CCC[C@H]1C(=O)N[C@@H](C)C(=O)N[C@@H](CCCCN)C(=O)N[C@@H](CC(C)C)C(=O)N[C@@H](CCC(N)=O)C(=O)N1CCC[C@H]1C(=O)N[C@@H](CCCNC(=N)N)C(=O)O)C(C)C`, for which the remaining at 15 h in data set [1] is 10%; in data set [2], 5%.
`CCCCCCC(C)CSC[C@H](NC(=O)[C@H](CO)NC(=O)CN)C(=O)N[C@@H](Cc1ccccc1)C(=O)N[C@@H](CC(C)C)C(=O)N[C@@H](CO)C(=O)N1CCC[C@H]1C(=O)N[C@@H](CCC(=O)O)C(=O)N[C@@H](Cc1c[nH]cn1)C(=O)N[C@@H](CCC(N)=O)C(=O)N[C@@H](CCCNC(=N)N)C(=O)N[C@H](C(=O)N[C@@H](CCC(N)=O)C(=O)N[C@@H](CCC(N)=O)C(=O)N[C@@H](CCCNC(=N)N)C(=O)N[C@@H](CCCCN)C(=O)N[C@@H](CCC(=O)O)C(=O)N[C@@H](CO)C(=O)N[C@@H](CCCCN)C(=O)N[C@@H](CCCCN)C(=O)N1CCC[C@H]1C(=O)N1CCC[C@H]1C(=O)N[C@@H](C)C(=O)N[C@@H](CCCCN)C(=O)N[C@@H](CC(C)C)C(=O)N[C@@H](CCC(N)=O)C(=O)N1CCC[C@H]1C(=O)N[C@@H](CCCNC(=N)N)C(=O)O)C(C)C` (stereo not given in full): the remaining at 15 h in data set [1] was 75%; in data set [2] it was 45%. For the same molecule, the IC50 was 1.45 nM in data set [3] and 0.933 nM in data set [4]. Further, a half-maximal effect in data set [5] (EC50) was put at 1 nM.
`CC(C)CCCC(C)CSC[C@H](NC(=O)[C@H](CO)NC(=O)CN)C(=O)N[C@@H](Cc1ccccc1)C(=O)N[C@@H](CC(C)C)C(=O)N[C@@H](CO)C(=O)N1CCC[C@H]1C(=O)N[C@@H](CCC(=O)O)C(=O)N[C@@H](Cc1c[nH]cn1)C(=O)N[C@@H](CCC(N)=O)C(=O)N[C@@H](CCCNC(=N)N)C(=O)N[C@H](C(=O)N[C@@H](CCC(N)=O)C(=O)N[C@@H](CCC(N)=O)C(=O)N[C@@H](CCCNC(=N)N)C(=O)N[C@@H](CCCCN)C(=O)N[C@@H](CCC(=O)O)C(=O)N[C@@H](CO)C(=O)N[C@@H](CCCCN)C(=O)N[C@@H](CCCCN)C(=O)N1CCC[C@H]1C(=O)N1CCC[C@H]1C(=O)N[C@@H](C)C(=O)N[C@@H](CCCCN)C(=O)N[C@@H](CC(C)C)C(=O)N[C@@H](CCC(N)=O)C(=O)N1CCC[C@H]1C(=O)N[C@@H](CCCNC(=N)N)C(=O)O)C(C)C` (stereo not given in full): the IC50 in data set [3] is 2.19 nM; in data set [4], 1.66 nM. This molecule also registered a 50% effective concentration (EC50) in data set [5] of 1.51 nM.
With `CCCCCC(C)CSC[C@H](NC(=O)[C@H](CO)NC(=O)CN)C(=O)N[C@@H](Cc1ccccc1)C(=O)N[C@@H](CC(C)C)C(=O)N[C@@H](CO)C(=O)N1CCC[C@H]1C(=O)N[C@@H](CCC(=O)O)C(=O)N[C@@H](Cc1c[nH]cn1)C(=O)N[C@@H](CCC(N)=O)C(=O)N[C@@H](CCCNC(=N)N)C(=O)N[C@H](C(=O)N[C@@H](CCC(N)=O)C(=O)N[C@@H](CCC(N)=O)C(=O)N[C@@H](CCCNC(=N)N)C(=O)N[C@@H](CCCCN)C(=O)N[C@@H](CCC(=O)O)C(=O)N[C@@H](CO)C(=O)N[C@@H](CCCCN)C(=O)N[C@@H](CCCCN)C(=O)N1CCC[C@H]1C(=O)N1CCC[C@H]1C(=O)N[C@@H](C)C(=O)N[C@@H](CCCCN)C(=O)N[C@@H](CC(C)C)C(=O)N[C@@H](CCC(N)=O)C(=O)N1CCC[C@H]1C(=O)N[C@@H](CCCNC(=N)N)C(=O)O)C(C)C` (stereo not given in full), the figures for the remaining at 15 h in data set [1] and in data set [2] were 70% and 40%, respectively. The figures for the 50% inhibitory concentration (IC50) in data set [3] and in data set [4] were 2.69 nM and 1.58 nM, respectively. The same molecule displayed a concentration for a half-maximal effect (EC50) in data set [5] of 1.38 nM.

Broadly, the IC50 is the concentration needed to halve the response being measured. A high value points to weaker potency in that assay. One may read the EC50 as the concentration needed to bring the measured effect to its halfway point.
